Test results from publication PMC8416640 (Biochemistry and Biophysics Reports, 2021).

Legend:
ccT2R201 = ccT2R201 (Cyprinus carpio, UniProt A0A2Z6FB59); assay type: cell-based, common carp (Cyprinus carpio); conditions: for response of ccT2R201 in screening of bitter compounds: single screening concentration per compound, vs control buffer
Method in brief: (§1)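 Transient co-transfection of HEK293T cells with a pEAK10 vector carrying the carp receptor (cloned from lip cDNA or head genomic DNA) with an N-terminal sst tag (first 45 residues of rat somatostatin receptor 3), human Gα16gust44 and mt-apoclytin-II. Cells were exposed to each bitter test compound at one fixed screening concentration. Luminescence was read as area under the curve in RLU. More than three independent experiments were run in duplicate or triplicate, with paired t-tests.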

ccT2R200-1 = ccT2R200-1 (Cyprinus carpio, UniProt A0A2Z6FB23); assay type: cell-based, common carp (Cyprinus carpio); conditions: for response of ccT2R200-1 in screening of bitter compounds: single screening concentration per compound, vs control buffer
ccT2R200-2 = ccT2R200-2 (Cyprinus carpio, UniProt A0A2Z6FB19); assay type: cell-based, common carp (Cyprinus carpio); conditions: for response of ccT2R200-2 in screening of bitter compounds: single screening concentration per compound, vs control buffer
ccT2R203-1 = assay type: cell-based, common carp (Cyprinus carpio); conditions: for response of ccT2R203-1 in screening of bitter compounds: single screening concentration per compound, vs control buffer
ccT2R202-2 = assay type: cell-based, common carp (Cyprinus carpio); conditions: single screening concentration per compound, vs control buffer
Method in brief: as §1

drT2R3a = conditions: approximate, one range for four receptors; cited from earlier work
drT2R1 = conditions: drT2R1, approximate, one range for four receptors; cited from earlier work
mfT2R1 = conditions: mfT2R1, approximate, one range for four receptors; cited from earlier work
lcT2R01 = conditions: lcT2R01, approximate, one range for four receptors; cited from earlier work
drT2R4 = conditions: zebrafish receptor; cited from earlier work
ccT2R202-1 = assay type: cell-based, common carp (Cyprinus carpio); conditions: single screening concentration per compound, vs control buffer
Method in brief: as §1

ccT2R200-1, sequence (A0A2Z6FB23 1-321): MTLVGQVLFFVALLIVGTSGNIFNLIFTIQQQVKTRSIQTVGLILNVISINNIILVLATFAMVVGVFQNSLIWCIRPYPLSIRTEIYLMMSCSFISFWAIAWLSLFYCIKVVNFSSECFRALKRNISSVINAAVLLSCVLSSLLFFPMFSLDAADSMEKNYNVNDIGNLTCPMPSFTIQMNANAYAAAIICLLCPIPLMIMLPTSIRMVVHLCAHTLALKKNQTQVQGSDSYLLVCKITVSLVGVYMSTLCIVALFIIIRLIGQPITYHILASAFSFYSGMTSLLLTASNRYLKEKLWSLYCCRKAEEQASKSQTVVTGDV
ccT2R201, sequence (A0A2Z6FB59 1-327): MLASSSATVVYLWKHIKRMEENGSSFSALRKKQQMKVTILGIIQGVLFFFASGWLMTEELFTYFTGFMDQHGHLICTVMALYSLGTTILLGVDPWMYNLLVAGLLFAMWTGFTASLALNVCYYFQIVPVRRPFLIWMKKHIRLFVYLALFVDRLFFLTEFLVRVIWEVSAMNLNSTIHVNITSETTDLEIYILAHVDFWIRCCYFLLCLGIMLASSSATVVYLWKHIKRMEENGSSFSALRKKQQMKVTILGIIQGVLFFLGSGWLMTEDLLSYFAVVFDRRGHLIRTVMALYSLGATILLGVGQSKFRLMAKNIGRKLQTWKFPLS
ccT2R200-2, sequence (A0A2Z6FB19 1-321): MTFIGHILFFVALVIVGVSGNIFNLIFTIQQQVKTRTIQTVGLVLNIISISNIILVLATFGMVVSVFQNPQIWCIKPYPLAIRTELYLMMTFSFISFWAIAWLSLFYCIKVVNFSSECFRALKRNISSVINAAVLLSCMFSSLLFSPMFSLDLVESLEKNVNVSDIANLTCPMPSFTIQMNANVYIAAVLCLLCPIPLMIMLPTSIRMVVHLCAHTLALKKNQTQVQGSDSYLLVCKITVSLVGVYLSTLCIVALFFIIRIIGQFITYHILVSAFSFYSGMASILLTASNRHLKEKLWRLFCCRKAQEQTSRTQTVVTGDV

OCc1ccccc1O[C@@H]1O[C@H](CO)[C@@H](O)[C@H](O)[C@H]1O [D-(−)-salicin]
response of ccT2R201 in screening of bitter compounds (ccT2R201): weakly responded

CCCc1cc(=O)[nH]c(=S)[nH]1 [PROP]
response of ccT2R200-1 in screening of bitter compounds (ccT2R200-1): weakly responded | response of ccT2R200-2 in screening of bitter compounds (ccT2R200-2): strongly activated | response of ccT2R201 in screening of bitter compounds (ccT2R201): strongly activated | response of ccT2R203-1 in screening of bitter compounds (ccT2R203-1): strongly activated

CC1=C[C@H]2[C@H]3[C@H](C(C)=C4[C@H]5OC(=O)[C@@H](C)[C@@H]5CC[C@](C)(O)[C@@H]43)[C@@]13[C@@H]2[C@@](C)(O)CC[C@H]1[C@H](C)C(=O)O[C@@H]13 [absinthin]
response of ccT2R200-1 in screening of bitter compounds (ccT2R200-1): weakly responded | response of ccT2R200-2 in screening of bitter compounds (ccT2R200-2): weakly responded | response of ccT2R203-1 in screening of bitter compounds (ccT2R203-1): weakly responded

C=C1CC[C@@H]2[C@](C)(CO)[C@H](O)CC[C@@]2(C)[C@@H]1C/C=C1/C(=O)OC[C@H]1O [andrographolide]
EC50 (ccT2R200-1): 182 ± 7 µM | response of ccT2R200-1 in screening of bitter compounds (ccT2R200-1): strongly activated | EC50 (ccT2R200-2): 335 ± 38 µM | response of ccT2R200-2 in screening of bitter compounds (ccT2R200-2): strongly activated | response of ccT2R202-2 in screening of bitter compounds (ccT2R202-2): weakly activated | response of ccT2R203-1 in screening of bitter compounds (ccT2R203-1): weakly responded

O=C(N[C@H](CO)[C@H](O)c1ccc([N+](=O)[O-])cc1)C(Cl)Cl [chloramphenicol]
response of ccT2R201 in screening of bitter compounds (ccT2R201): weakly responded

COc1cc2c(c(OC)c1OC)-c1ccc(OC)c(=O)cc1[C@@H](NC(C)=O)CC2 [colchicine]
response of ccT2R201 in screening of bitter compounds (ccT2R201): weakly responded

O=C(O)c1cc(=O)c2c(OCC(O)COc3cccc4oc(C(=O)O)cc(=O)c34)cccc2o1 [cromolyne]
response of ccT2R200-1 in screening of bitter compounds (ccT2R200-1): weakly responded

CC[N+](CC)(CC(=O)Nc1c(C)cccc1C)Cc1ccccc1 [denatonium benzoate]
EC50 (ccT2R201): 44 ± 5 µM | response of ccT2R201 in screening of bitter compounds (ccT2R201): weakly responded | EC50 (drT2R3a): 300 to 3000 µM | EC50 (drT2R1): 300 to 3000 µM | EC50 (mfT2R1): 300 to 3000 µM | EC50 (lcT2R01): 300 to 3000 µM

CN(C)C=S [dimethyl-thioformamide]
response of ccT2R200-1 in screening of bitter compounds (ccT2R200-1): weakly responded | response of ccT2R203-1 in screening of bitter compounds (ccT2R203-1): weakly responded

CNC(N)=S [methylthiourea]
response of ccT2R203-1 in screening of bitter compounds (ccT2R203-1): weakly responded

C=C(C)[C@@H]1[C@H]2OC(=O)[C@@H]1[C@]1(O)C[C@H]3O[C@]34C(=O)O[C@H]2[C@]14C [picrotoxinin]
EC50 (ccT2R200-1): 510 ± 26 µM | response of ccT2R200-1 in screening of bitter compounds (ccT2R200-1): strongly activated | response of ccT2R200-2 in screening of bitter compounds (ccT2R200-2): strongly activated | EC50 (ccT2R203-1; ccT2R203-1, dose-response with seven concentrations, HEK293T, luminescence AUC): 425 ± 99 µM | response of ccT2R203-1 in screening of bitter compounds (ccT2R203-1): strongly activated | response of drT2R4 (drT2R4): does not respond

O=C1C[C@@H]2OCC=C3CN4CC[C@]56c7ccccc7N1[C@H]5[C@H]2[C@H]3C[C@H]46 [strychinine]
response of ccT2R200-1 in screening of bitter compounds (ccT2R200-1): weakly responded | response of ccT2R202-1 in screening of bitter compounds (ccT2R202-1): weakly activated

CC(C)[C@]12CC(=O)[C@H](C)[C@H]1C2 [α-thujon]
response of ccT2R200-1 in screening of bitter compounds (ccT2R200-1): weakly responded

amarogentin
response of ccT2R200-1 in screening of bitter compounds (ccT2R200-1): strongly activated | response of ccT2R201 in screening of bitter compounds (ccT2R201): strongly activated
